# According to ChEMBL document CHEMBL1124499, “Metabolism of 3-(p-chlorophenyl)pyrrolidine. Structural effects in conversion of a prototype gamma-aminobutyric acid prodrug to lactam and gamma-aminobutyric acid type metabolites” (J Med Chem, 1989):
# Active and inactive are the calls of the source.
# Columns and labels:
# Mus musculus [1] = experiment: Anticonvulsant activity by using subcutaneous pentylenetetrazole (Metrazol) seizure threshold test in mice; type: functional; details: for ED50: sc
# Mus musculus [2] = species on record: Mus musculus; experiment: Anticonvulsant activity by using bicuculline test in mice; type: functional
# Mus musculus [3] = species on record: Mus musculus; experiment: Anticonvulsant activity by using rotarod toxicity test in mice; type: functional
# Mus musculus [4] = species on record: Mus musculus; experiment: Anticonvulsant activity by using maximal electroshock seizure test in mice; type: functional
# Rattus norvegicus [5] = species on record: Rattus norvegicus; experiment: Amount of metabolite produced in brain of rat at a concentration of 700 g of the compound; type: functional
# Rattus norvegicus [6] = experiment: Number of rats displaying convulsions by pretreatment with 55 mg/kg of compound (ip) in the presence of isoniazid after 49 mins out of 8 rats tested; type: functional
# Outline: (§1)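 Male Wistar rats were pretreated with test agent at 55 mg/kg ip (200 mg/mL in saline or DMSO), then given isoniazid 425 mg/kg sc (180 mg/mL in saline).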
# Rattus norvegicus [7] = species on record: Rattus norvegicus; experiment: Amount of metabolite produced in brain of rat at a concentration of 12000 g of the compound; type: functional
# Rattus norvegicus [8] = experiment: Number of rats died by pretreatment with 55 mg/kg of compound (ip) in the presence of isoniazid after 49 mins out of 8 rats tested; type: organism-based; parameters: dose 55 mg/kg; details: in vivo; outline: as §1
# Rattus norvegicus [9] = species on record: Rattus norvegicus; experiment: Amount of metabolite produced in liver of rat at a concentration of 700 g of the compound; type: functional
# Rattus norvegicus [10] = species on record: Rattus norvegicus; experiment: Amount of metabolite produced in liver of rat at a concentration of 12000 g of the compound; type: functional
# Mus musculus [11] = species on record: Mus musculus; experiment: Anticonvulsant activity by using bicuculline test in mice; Inactive; type: functional, organism-based
# Mus musculus [12] = experiment: Anticonvulsant activity by using subcutaneous pentylenetetrazole (Metrazol) seizure threshold test in mice; Inactive; type: functional, organism-based
# Rattus norvegicus [13] = species on record: Rattus norvegicus; experiment: Amount of metabolite alpha-baclofen produced in brain of rat at a concentration of 12000 g of the compound; None detected; type: functional, organism-based
# Rattus norvegicus [14] = species on record: Rattus norvegicus; experiment: Amount of metabolite alpha-baclofen lactam produced in brain of rat at a concentration of 12000 g of the compound; type: functional
# Rattus norvegicus [15] = species on record: Rattus norvegicus; experiment: Amount of metabolite alpha-baclofen produced in liver of rat at a concentration of 12000 g of the compound; None detected; type: functional, organism-based
# Rattus norvegicus [16] = experiment: In vivo formation of baclofen in 0-3 hr after administration of 55 mg/kg of compound intraperitoneally into 1r at; type: functional, organism-based; parameters: dose 55 mg/kg
# Outline: (§2)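 Male Wistar rats housed in metabolism cages were given 55 mg/kg prodrug ip. Urine was collected at 3 and 6 h and assayed by HPLC/EC; cumulative amount is reported per rat. One rat was decapitated at 3 h, and its brain was homogenized in Tris-KCl and assayed by HPLC/EC.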
# Rattus norvegicus [17] = species on record: Rattus norvegicus; experiment: Amount of metabolite alpha-baclofen lactam produced in liver of rat at a concentration of 12000 g of the compound; type: functional
# Rattus norvegicus [18] = experiment: In vivo formation of baclofen in 3h after administration of 55 mg/kg of compound intraperitoneally into 3 rats; type: functional, organism-based; parameters: dose 55 mg/kg; outline: as §2
# Rattus norvegicus [19] = species on record: Rattus norvegicus; experiment: Amount of metabolite alpha-baclofen lactam produced in liver of rat at a concentration of 700 g of the compound; type: functional
# Rattus norvegicus [20] = experiment: In vivo formation of alpha-baclofen in 0-3 hr after administration of 55 mg/kg of compound intraperitoneally into 1r at; type: functional, organism-based; parameters: dose 55 mg/kg; outline: as §2
# Rattus norvegicus [21] = species on record: Rattus norvegicus; experiment: Amount of metabolite alpha-baclofen lactam produced in brain of rat at a concentration of 700 g of the compound; type: functional
# Rattus norvegicus [22] = experiment: In vivo formation of alpha-baclofen in 0-3 hr after administration of 55 mg/kg of compound intraperitoneally into 2 rats; type: functional, organism-based; parameters: dose 55 mg/kg; outline: as §2
# Rattus norvegicus [23] = experiment: In vivo formation of alpha-baclofen in 3-6h after administration of 55 mg/kg of compound intraperitoneally into 2 rats; type: functional, organism-based; parameters: dose 55 mg/kg; outline: as §2
# Rattus norvegicus [24] = experiment: Number of rats displaying convulsions by pretreatment with 55 mg/kg of compound (ip) in the presence of isoniazid after 63 mins out of 6 rats tested; type: functional; outline: as §1
# Rattus norvegicus [25] = experiment: In vivo formation of baclofen in 3-6h after administration of 55 mg/kg of compound intraperitoneally into 2 rats; type: functional, organism-based; parameters: dose 55 mg/kg; outline: as §2
# Rattus norvegicus [26] = species on record: Rattus norvegicus; experiment: Amount of metabolite alpha-baclofen produced in liver of rat at a concentration of 700 g of the compound; None detected; type: functional, organism-based
# Rattus norvegicus [27] = experiment: In vivo formation of baclofen in 0-3 hr after administration of 55 mg/kg of compound intraperitoneally into 2 rats; type: functional, organism-based; parameters: dose 55 mg/kg; outline: as §2
# Rattus norvegicus [28] = experiment: In vivo formation of baclofen in 3-6h after administration of 55 mg/kg of compound intraperitoneally into 1r at; type: functional, organism-based; parameters: dose 55 mg/kg; outline: as §2
# Rattus norvegicus [29] = experiment: In vivo formation of baclofen in 4 hr after administration of 5.5 mg/kg of compound intraperitoneally into 4 rats; type: functional, organism-based; parameters: dose 5.5 mg/kg
# Rattus norvegicus [30] = experiment: In vivo formation of alpha-baclofen in 3-6h after administration of 55 mg/kg of compound intraperitoneally into 1r at; type: functional, organism-based; parameters: dose 55 mg/kg; outline: as §2
# Rattus norvegicus [31] = species on record: Rattus norvegicus; experiment: Amount of metabolite alpha-baclofen produced in brain of rat at a concentration of 700 g of the compound; None detected; type: functional, organism-based
# Rattus norvegicus [32] = experiment: Number of rats died by pretreatment with 55 mg/kg of compound (ip) in the presence of isoniazid after 63 mins out of 6 rats tested; type: functional; outline: as §1
# Rattus norvegicus [33] = experiment: In vivo formation of baclofen in 2 hr after administration of 5.5 mg/kg of compound intraperitoneally into 4 rats; type: functional, organism-based; parameters: dose 5.5 mg/kg
smiles,measurement,setting,value
CCC1(c2ccccc2)C(=O)NC(=O)NC1=O [PHENOBARBITAL],ED50,Mus musculus [1],13 mg/kg
same,ED50,Mus musculus [2],38 mg/kg
same,TD50,Mus musculus [3],69 mg/kg
same,ED50,Mus musculus [4],22 mg/kg
CCCC(CCC)C(=O)O [VALPROIC ACID],ED50,Mus musculus [1],149 mg/kg
same,ED50,Mus musculus [2],360 mg/kg
O=C1CC(c2ccc(Cl)cc2)CN1 (centres undefined),Activity,Rattus norvegicus [5],2.11 µg/mL
same,Activity,Rattus norvegicus [6],2
same,ED50,Mus musculus [1],41 mg/kg
same,Activity,Rattus norvegicus [7],0.28 µg/mL
same,ED50,Mus musculus [2],143 mg/kg
same,No. of rats died,Rattus norvegicus [8],1
same,Activity,Rattus norvegicus [9],26.4 µg/mL
same,Activity,Rattus norvegicus [10],14.6 µg/mL
same,TD50,Mus musculus [3],117 mg/kg
same,ED50,Mus musculus [4],68 mg/kg
NCC(CC(=O)O)c1ccc(Cl)cc1 (centres undefined) [BACLOFEN],Activity,Rattus norvegicus [5],0.162 µg/mL
same,Dose,Mus musculus [1],50 mg/kg
same,Activity,Rattus norvegicus [7],0.097 µg/mL
same,Activity,Rattus norvegicus [9],0.197 µg/mL
same,Activity,Rattus norvegicus [10],0.13 µg/mL
same,TD50,Mus musculus [3],47 mg/kg
same,ED50,Mus musculus [4],> 600 mg/kg
O=C1NC(=O)C(c2ccccc2)(c2ccccc2)N1,ED50,Mus musculus [11],inactive
same,ED50,Mus musculus [12],inactive
Clc1ccc(C2CCNC2)cc1 (centres undefined),Activity,Rattus norvegicus [13],Not detected
same,Activity,Rattus norvegicus [14],0.21 µg/mL
same,Activity,Rattus norvegicus [15],Not detected
same,Concentration,Rattus norvegicus [16],2 µg/mL
same,Activity,Rattus norvegicus [17],24.5 µg/mL
same,Concentration,Rattus norvegicus [18],24.3 ng/g
same,Activity,Rattus norvegicus [19],46.7 µg/mL
same,Concentration,Rattus norvegicus [20],0.5 µg/mL
same,Activity,Rattus norvegicus [21],0.5 µg/mL
same,Concentration,Rattus norvegicus [22],0 µg/mL
same,Concentration,Rattus norvegicus [23],2.3 µg/mL
same,Activity,Rattus norvegicus [24],6
same,Concentration,Rattus norvegicus [25],9.4 µg/mL
same,Activity,Rattus norvegicus [26],Not detected
same,Concentration,Rattus norvegicus [27],0 µg/mL
same,Concentration,Rattus norvegicus [28],16 µg/mL
same,Concentration,Rattus norvegicus [29],0.12 µg/mL
same,Concentration,Rattus norvegicus [30],2.6 µg/mL
same,Activity,Rattus norvegicus [31],Not detected
same,Activity,Rattus norvegicus [32],0
same,Concentration,Rattus norvegicus [33],0.04 µg/mL
NC(=O)CCC/N=C(\c1ccc(Cl)cc1)c1cc(F)ccc1O [PROGABIDE],ED50,Mus musculus [1],30 mg/kg
same,ED50,Mus musculus [2],20 mg/kg
same,ED50,Mus musculus [4],75 mg/kg
